Our source for the metabolised and inhibition values is ChEMBL document CHEMBL4330096, “Discovery of potent and selective 5-azaindazole inhibitors of leucine-rich repeat kinase 2 (LRRK2) - Part 1” (Bioorg Med Chem Lett, 2019).

Series [1] in a line: Stability in human liver microsomes assessed as compound turnover rate measured after 40 mins. The class given is ADME, Microsome. As to conditions: read-out: Drug metabolism. The method in brief:
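In vitro incubation of compound with liver microsomes: human (HLM) for 40 min, mouse (MLM) for 30 min. Reported as % turnover of parent compound.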

Series [2] has as its target AMP-activated protein kinase, AMPK (Homo sapiens) (UniProt P54646+O43741+P54619+Q9UGJ0+Q9Y478+Q13131+Q9UGI9). In words: Inhibition of AMPK (unknown origin) at 10 uM relative to control. The class given is protein-complex assay. An outline of the steps:
(§1)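 Single-point screen of each compound against a panel of 59 protein kinases, at 1 or 10 μM. The panel data are also summarised as a rescaled geometric mean selectivity score.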

Series [3] has as its target Calcium/calmodulin-dependent protein kinase kinase 2 (Homo sapiens) (UniProt Q96RR4). Nature of the series: Inhibition of CAMKKb (unknown origin) at 10 uM relative to control. An outline of the steps:
as §1

Series [4] concerns the target Serine/threonine-protein kinase Chk2 (Homo sapiens) (UniProt O96017). Nature of the series: Inhibition of CHK2 (unknown origin) at 10 uM relative to control. An outline of the steps:
as §1

For series [5], the target named is Casein kinase I (Homo sapiens) (UniProt Q9HCP0+P78368+P48730+P49674+P48729). Nature of the series: Inhibition of CK1 (unknown origin) at 10 uM relative to control. Type of series: protein assay. The method in brief: as §1
Series [6] has as its target Tyrosine-protein kinase CSK (Homo sapiens) (UniProt P41240). Nature of the series: Inhibition of CSK (unknown origin) at 10 uM relative to control. An outline of the steps:
as §1

Series [7] concerns the target Fibroblast growth factor receptor 1 (Homo sapiens) (UniProt P11362). Nature of the series: Inhibition of FGFR1 (unknown origin) at 10 uM relative to control. An outline of the steps: as §1
In series [8] the target is Homeodomain-interacting protein kinase 2 (Homo sapiens) (UniProt Q9H2X6). Nature of the series: Inhibition of HIPK2 (unknown origin) at 10 uM relative to control. An outline of the steps: as §1
For series [9], the target named is Insulin-like growth factor 1 receptor (Homo sapiens) (UniProt P08069). In words: Inhibition of IGF1R (unknown origin) at 10 uM relative to control. The method in brief:
as §1

Series [10] has as its target Insulin receptor-related protein (Homo sapiens) (UniProt P14616). Nature of the series: Inhibition of IRR (unknown origin) at 10 uM relative to control. An outline of the steps: as §1
Series [11] deals with Mitogen-activated protein kinase 8 (Homo sapiens) (UniProt P45983). Nature of the series: Inhibition of JNK1 (unknown origin) at 10 uM relative to control. An outline of the steps:
as §1

In series [12] the target is Maternal embryonic leucine zipper kinase (Homo sapiens) (UniProt Q14680). In words: Inhibition of MELK (unknown origin) at 10 uM relative to control. The method in brief: (§2)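 Single-concentration screen of each compound against a 59-protein-kinase panel, run at 10 µM or 1 µM. Activity relative to control is shown as a heat map across the panel.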
The target in series [13] is Serine/threonine-protein kinase Nek6 (Homo sapiens) (UniProt Q9HC98). In words: Inhibition of NEK6 (unknown origin) at 10 uM relative to control. The method in brief: as §2
Series [14] deals with Mitogen-activated protein kinase 14 (Homo sapiens) (UniProt Q16539). In words: Inhibition of p38a MAPK (unknown origin) at 10 uM relative to control. The method in brief:
(§3)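 Single-concentration screen across a panel of 59 protein kinases, with each compound tested at one fixed concentration. The read-out is residual kinase activity relative to control. Panel results are also condensed into a rescaled geometric mean (RGM) selectivity score.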

A further series is filed under the species Homo sapiens. Nature of the series: Inhibition of PKA (unknown origin) at 10 uM relative to control. The method in brief:
as §2

Series [15] deals with RAC-alpha serine/threonine-protein kinase (Homo sapiens) (UniProt P31749). In words: Inhibition of PKBa (unknown origin) at 10 uM relative to control. The method in brief:
as §2

The target of series [16] is RAC-beta serine/threonine-protein kinase (Homo sapiens) (UniProt P31751). Nature of the series: Inhibition of PKBb (unknown origin) at 10 uM relative to control. An outline of the steps:
as §2

The target in series [17] is Protein kinase C alpha type (Homo sapiens) (UniProt P17252). In words: Inhibition of PKCa (unknown origin) at 10 uM relative to control. An outline of the steps:
as §2

Series [18] has as its target T1, Protein kinase C zeta type (Homo sapiens) (UniProt Q05513).
T1 sequence (whole entry): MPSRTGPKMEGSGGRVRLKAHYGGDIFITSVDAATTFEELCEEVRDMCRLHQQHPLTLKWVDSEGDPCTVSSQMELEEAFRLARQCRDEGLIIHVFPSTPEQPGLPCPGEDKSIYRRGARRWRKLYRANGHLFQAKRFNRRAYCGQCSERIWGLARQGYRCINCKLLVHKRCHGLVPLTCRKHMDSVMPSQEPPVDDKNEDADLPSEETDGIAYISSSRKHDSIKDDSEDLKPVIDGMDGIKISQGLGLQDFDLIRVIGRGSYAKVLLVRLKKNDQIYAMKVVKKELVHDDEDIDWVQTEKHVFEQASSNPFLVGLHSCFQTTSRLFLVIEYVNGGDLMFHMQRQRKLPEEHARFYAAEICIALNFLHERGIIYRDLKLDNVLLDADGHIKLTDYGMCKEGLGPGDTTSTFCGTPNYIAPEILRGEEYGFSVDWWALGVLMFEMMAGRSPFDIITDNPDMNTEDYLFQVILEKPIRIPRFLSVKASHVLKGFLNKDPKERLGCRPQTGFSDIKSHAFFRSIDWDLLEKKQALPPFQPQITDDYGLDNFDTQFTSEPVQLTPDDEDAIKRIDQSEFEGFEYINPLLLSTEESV
In words: Inhibition of PKCz (unknown origin) at 10 uM relative to control. The method in brief: as §2

Series [19] has as its target Serine/threonine-protein kinase PLK1 (Homo sapiens) (UniProt P53350). In words: Inhibition of PLK1 (unknown origin) at 10 uM relative to control. An outline of the steps:
as §2

The target in series [20] is Ribosomal protein S6 kinase beta-1 (Homo sapiens) (UniProt P23443). In words: Inhibition of S6K1 (unknown origin) at 10 uM relative to control. An outline of the steps:
as §3

Series [21] deals with Proto-oncogene tyrosine-protein kinase Src (Homo sapiens) (UniProt P12931). Nature of the series: Inhibition of Src (unknown origin) at 10 uM relative to control. An outline of the steps:
as §3

Series [22] addresses 3-phosphoinositide-dependent protein kinase 1 (Homo sapiens) (UniProt O15530). In words: Inhibition of PDK1 (unknown origin) at 10 uM relative to control.

In general, inhibition refers to how much of the control response was suppressed.

Chain of Serine/threonine-protein kinase Chk2 (Homo sapiens) (O96017 whole entry): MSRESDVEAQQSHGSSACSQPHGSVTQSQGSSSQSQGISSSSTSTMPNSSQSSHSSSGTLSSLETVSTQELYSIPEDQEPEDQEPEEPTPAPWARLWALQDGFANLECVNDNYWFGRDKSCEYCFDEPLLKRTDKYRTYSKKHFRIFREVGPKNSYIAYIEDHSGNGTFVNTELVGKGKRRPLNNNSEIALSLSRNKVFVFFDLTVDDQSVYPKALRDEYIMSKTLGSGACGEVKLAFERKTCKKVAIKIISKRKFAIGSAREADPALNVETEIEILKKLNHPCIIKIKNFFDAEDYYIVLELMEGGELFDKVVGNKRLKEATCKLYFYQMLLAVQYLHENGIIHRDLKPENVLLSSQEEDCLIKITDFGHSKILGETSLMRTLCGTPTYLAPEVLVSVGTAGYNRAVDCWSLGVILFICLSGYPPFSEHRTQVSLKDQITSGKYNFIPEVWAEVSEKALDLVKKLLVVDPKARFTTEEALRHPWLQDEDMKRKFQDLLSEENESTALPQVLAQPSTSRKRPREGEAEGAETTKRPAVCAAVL
Chain of Proto-oncogene tyrosine-protein kinase Src (Homo sapiens) (P12931 2-536 limits assumed): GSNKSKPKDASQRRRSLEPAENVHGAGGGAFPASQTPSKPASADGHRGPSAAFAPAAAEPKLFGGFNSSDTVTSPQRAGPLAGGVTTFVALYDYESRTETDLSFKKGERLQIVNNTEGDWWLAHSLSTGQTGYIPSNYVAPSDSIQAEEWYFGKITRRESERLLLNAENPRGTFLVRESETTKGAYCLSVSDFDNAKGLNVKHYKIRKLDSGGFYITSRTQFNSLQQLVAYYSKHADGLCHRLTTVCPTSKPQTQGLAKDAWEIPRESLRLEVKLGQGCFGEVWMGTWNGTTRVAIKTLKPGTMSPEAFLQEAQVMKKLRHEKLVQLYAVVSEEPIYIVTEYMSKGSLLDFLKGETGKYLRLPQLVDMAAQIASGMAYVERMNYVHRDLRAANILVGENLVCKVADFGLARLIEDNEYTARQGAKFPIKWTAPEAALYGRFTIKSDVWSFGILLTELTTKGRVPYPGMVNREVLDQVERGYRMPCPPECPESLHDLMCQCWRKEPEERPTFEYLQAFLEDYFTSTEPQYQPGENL
Chain of Maternal embryonic leucine zipper kinase (Homo sapiens) (Q14680 whole entry, looked up): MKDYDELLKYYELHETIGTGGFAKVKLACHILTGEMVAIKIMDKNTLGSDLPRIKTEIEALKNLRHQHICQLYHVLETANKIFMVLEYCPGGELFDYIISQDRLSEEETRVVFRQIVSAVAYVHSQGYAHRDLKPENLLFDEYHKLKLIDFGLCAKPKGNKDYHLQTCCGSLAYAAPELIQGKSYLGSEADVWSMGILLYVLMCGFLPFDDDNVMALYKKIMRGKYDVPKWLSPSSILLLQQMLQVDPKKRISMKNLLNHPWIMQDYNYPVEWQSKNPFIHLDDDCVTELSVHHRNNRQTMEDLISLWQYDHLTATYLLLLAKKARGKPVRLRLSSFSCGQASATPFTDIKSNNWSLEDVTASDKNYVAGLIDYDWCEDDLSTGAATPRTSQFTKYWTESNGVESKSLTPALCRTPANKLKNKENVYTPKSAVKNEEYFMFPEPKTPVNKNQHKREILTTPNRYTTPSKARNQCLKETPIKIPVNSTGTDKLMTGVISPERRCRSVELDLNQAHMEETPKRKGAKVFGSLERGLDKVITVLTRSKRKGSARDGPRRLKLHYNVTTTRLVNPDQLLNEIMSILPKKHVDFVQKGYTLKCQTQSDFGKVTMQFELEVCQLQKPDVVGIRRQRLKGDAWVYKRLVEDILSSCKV
Chain of RAC-alpha serine/threonine-protein kinase (Homo sapiens) (P31749 whole entry): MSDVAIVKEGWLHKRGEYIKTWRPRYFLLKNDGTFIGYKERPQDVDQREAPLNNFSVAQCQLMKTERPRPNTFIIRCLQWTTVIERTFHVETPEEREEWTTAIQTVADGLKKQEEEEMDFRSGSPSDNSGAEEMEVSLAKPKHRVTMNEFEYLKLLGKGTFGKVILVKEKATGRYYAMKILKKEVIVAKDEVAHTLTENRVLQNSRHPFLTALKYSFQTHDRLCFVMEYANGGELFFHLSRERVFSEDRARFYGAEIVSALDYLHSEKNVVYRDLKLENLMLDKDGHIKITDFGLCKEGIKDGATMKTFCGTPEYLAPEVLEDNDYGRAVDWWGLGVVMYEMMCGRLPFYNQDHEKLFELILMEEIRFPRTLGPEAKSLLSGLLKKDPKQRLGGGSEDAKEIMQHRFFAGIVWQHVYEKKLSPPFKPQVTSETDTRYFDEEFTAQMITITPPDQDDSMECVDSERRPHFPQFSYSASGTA
Chain of Serine/threonine-protein kinase Nek6 (Homo sapiens) (Q9HC98 whole entry): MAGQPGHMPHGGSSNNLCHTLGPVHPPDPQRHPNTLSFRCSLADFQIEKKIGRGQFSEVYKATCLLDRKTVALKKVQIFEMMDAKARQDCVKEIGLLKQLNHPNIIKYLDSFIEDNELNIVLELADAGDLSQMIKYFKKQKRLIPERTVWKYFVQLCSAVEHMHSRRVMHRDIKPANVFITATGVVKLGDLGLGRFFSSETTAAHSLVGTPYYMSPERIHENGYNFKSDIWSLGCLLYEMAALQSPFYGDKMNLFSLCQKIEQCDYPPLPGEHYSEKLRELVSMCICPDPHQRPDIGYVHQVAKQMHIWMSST
Chain of Insulin receptor-related protein (Homo sapiens) (P14616 27-742 limits assumed): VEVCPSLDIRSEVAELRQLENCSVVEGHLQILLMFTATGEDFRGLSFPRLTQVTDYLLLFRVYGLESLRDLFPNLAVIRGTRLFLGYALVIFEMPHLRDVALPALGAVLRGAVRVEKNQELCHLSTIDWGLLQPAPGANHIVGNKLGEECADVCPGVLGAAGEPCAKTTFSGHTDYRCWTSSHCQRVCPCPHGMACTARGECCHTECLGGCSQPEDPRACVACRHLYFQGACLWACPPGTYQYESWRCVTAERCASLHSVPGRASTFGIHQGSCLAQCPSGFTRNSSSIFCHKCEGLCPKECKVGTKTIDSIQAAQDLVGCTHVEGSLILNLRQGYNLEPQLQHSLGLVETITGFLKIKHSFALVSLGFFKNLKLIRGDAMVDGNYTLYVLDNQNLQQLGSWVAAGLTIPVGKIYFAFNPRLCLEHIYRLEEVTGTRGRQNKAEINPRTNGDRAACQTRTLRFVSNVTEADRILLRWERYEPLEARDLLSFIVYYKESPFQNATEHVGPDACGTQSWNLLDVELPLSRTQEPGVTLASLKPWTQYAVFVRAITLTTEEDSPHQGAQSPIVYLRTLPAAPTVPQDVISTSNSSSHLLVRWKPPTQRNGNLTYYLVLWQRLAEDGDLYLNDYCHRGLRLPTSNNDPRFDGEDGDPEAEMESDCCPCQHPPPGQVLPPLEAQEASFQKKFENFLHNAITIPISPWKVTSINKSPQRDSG
Chain of Insulin receptor-related protein (Homo sapiens) (P14616 747-1297 limits assumed): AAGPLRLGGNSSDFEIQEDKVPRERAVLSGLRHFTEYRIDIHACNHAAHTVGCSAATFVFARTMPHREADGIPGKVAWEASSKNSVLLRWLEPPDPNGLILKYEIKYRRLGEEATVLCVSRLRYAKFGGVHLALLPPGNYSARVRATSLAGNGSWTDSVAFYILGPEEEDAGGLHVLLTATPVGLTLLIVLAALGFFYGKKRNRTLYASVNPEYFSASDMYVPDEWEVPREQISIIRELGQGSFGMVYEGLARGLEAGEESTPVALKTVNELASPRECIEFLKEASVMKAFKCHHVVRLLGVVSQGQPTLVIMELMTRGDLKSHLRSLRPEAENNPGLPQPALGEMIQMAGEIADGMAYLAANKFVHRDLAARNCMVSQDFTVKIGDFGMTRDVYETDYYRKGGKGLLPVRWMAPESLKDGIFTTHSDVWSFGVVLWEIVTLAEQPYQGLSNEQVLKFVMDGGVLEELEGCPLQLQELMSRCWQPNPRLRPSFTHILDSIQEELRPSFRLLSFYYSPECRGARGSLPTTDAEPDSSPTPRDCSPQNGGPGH
Chain of Ribosomal protein S6 kinase beta-1 (Homo sapiens) (P23443 whole entry, looked up): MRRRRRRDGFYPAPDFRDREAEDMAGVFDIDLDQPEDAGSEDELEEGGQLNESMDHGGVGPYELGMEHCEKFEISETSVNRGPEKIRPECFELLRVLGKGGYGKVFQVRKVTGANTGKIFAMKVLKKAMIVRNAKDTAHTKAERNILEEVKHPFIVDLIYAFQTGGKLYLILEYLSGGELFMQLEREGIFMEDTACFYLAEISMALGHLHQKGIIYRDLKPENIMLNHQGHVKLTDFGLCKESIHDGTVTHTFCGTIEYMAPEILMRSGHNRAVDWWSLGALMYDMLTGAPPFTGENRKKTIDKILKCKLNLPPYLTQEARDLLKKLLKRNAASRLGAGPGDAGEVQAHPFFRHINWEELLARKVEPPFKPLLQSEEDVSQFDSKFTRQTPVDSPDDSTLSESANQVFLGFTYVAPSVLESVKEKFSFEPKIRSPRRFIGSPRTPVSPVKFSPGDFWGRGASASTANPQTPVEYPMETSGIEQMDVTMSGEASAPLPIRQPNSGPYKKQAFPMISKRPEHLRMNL
Chain of Calcium/calmodulin-dependent protein kinase kinase 2 (Homo sapiens) (Q96RR4 2-588 limits assumed): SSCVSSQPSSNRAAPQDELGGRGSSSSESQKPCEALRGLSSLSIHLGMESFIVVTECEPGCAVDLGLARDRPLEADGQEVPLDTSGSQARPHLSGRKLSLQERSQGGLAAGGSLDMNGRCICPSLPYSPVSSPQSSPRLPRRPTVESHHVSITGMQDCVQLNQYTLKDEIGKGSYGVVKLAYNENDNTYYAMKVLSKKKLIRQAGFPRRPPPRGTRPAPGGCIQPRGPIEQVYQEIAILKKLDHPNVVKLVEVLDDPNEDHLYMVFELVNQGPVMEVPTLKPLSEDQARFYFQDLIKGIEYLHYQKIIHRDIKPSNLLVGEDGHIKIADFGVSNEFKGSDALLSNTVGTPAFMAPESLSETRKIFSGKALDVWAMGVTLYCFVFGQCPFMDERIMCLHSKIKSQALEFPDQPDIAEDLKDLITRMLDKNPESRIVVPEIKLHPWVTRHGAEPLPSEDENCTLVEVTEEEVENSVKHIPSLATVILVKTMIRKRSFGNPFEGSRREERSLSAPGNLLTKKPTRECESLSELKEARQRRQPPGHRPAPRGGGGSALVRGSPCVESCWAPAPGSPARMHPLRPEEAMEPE

As for `Cc1n[nH]c2ccnc(OC3CCCCC3)c12`, the metabolised at 40 min in [1] is 25%. Further, the inhibition in series [2] turned out to be 82%; in [3] it was 72%; in [4] it was 63%; in series [5], 86%; in series [6], 20%; in series [7] it was 84%. Moreover, the inhibition in series [8] was 56%; in series [9], 98%; in series [10], 66%; in [11], 86%; in series [12], 95%; in series [13], 4%. In addition, the inhibition is 0% in [14]; 93% in the series filed under Homo sapiens; 55% in series [15]; 28% in series [16]; 61% in series [17]; 19% in series [18]. In addition, the inhibition in series [19] stood at 53%; in series [20], 78%; in series [21], 47%; in series [22], 34%.
For the compound `c1cc(-c2n[nH]c3ccnc(OC4CCOCC4)c23)cc(N2CCOCC2)n1`, the metabolised at 40 min in [1] is 43%.
Regarding `Cc1n[nH]c2ccnc(Nc3ccccc3F)c12`, the inhibition in series [2] is 56%; in series [3], 36%; in series [4] it was 26%; in [5], 46%; in [6], 8%; in series [7], 66%. Moreover, the inhibition in series [8] was 50%; in [9], 81%; in series [10] it was 77%; in series [11], 55%; in [12], 83%; in series [13] it was 12%. The inhibition in [14] was 10%; in the series listed under Homo sapiens it was 9%; in [15], 34%; in series [16] it was 15%; in series [17], 26%; in series [18], 0%. The inhibition in [19] turned out to be 72%; in series [20] it was 36%; in [21], 23%; in series [22] it was 25%.
Take `CC(C)n1cc(-c2n[nH]c3ccnc(OC4CCOCC4)c23)cn1`: in series [1], the metabolised at 40 min was 21%.
Consider `Cc1n[nH]c2ccnc(Nc3ccc4ncsc4c3)c12`, for which the inhibition in [4] was determined as 36%; in series [5], 77%; in series [6], 0%; in [11] it was 56%; in series [14], 0%; in series [20], 19%.
Regarding `Cc1n[nH]c2ccnc(NC3CCCCC3)c12`, the metabolised at 40 min in series [1] stood at 7%. The inhibition in [2] was determined as 29%; in [3], 46%; in series [4], 37%; in [5], 27%; in series [6], 0%; in series [7] it was 69%. For the same compound, the inhibition in series [8] worked out at 38%; in [9], 88%; in series [10], 70%; in [11] it was 32%; in [12] it was 91%; in [13] it was 13%. Besides, the inhibition in series [14] stood at 9%; in the series listed under Homo sapiens, 49%; in series [15], 29%; in series [16], 24%; in [17] it was 25%; in series [18], 0%. The inhibition in series [19] was 34%; in series [20], 28%; in series [21], 0%; in [22], 13%.
